How the values were obtained:
[1] = tested on: Mus musculus; assay: Percent median survival time of mice injected with B16 melanoma, at a intraperitoneal compound dose of 20 mg/kg
[2] = tested on: Mus musculus; assay: Long-term survivors among 6 mice infected with P388 leukemia, scored on day 60 at 160 mg/kg dose on day 1; format: functional
Summary of the method: (§1)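 B6D2F1 mice in groups of 6–7 were inoculated ip on day 0 with 10^6 P388 cells. Dihydrochloride salts were dissolved in water and given iv on day 1 or on days 1, 5 and 9. Doses ranged from a low nontoxic dose to a toxic one. Long-term survivors were counted at day 60.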

[3] = tested on: Mus musculus; assay: Percent median survival time of mice intraperitoneally injected with P388 leukemia was determined from tested at 160 mg/kg at day1,5,9 dose to that of control; format: functional; details: route intraperitoneal
Summary of the method: (§2)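 P388 leukemia in B6D2F1 mice (groups of 6–7), 10^6 cells inoculated ip on day 0. Dihydrochloride salts were dissolved in water and given iv on day 1 or on days 1, 5, 9. Three doses were tested, then five if active. %T/C = median survival treated/control × 100, reported at the optimal dose (no toxic death, weight loss <20%), from one or two representative experiments.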

[4] = tested on: L1210; assay: Inhibition of murine L1210 leukemia cell proliferation measured by the MTT assay; format: functional, cell-based; details: Mus musculus
Summary of the method: (§3)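 Murine L1210 leukemia and B16 melanoma cells were grown in RPMI 1640 with 10% fetal calf serum, 2 mM L-glutamine, penicillin/streptomycin and 10 mM HEPES (pH 7.4). Cells were exposed to nine serial drug dilutions in triplicate for about four doubling times (L1210 48 h, B16 96 h), then read by microculture tetrazolium (MTT) assay. IC50 is the concentration halving optical density versus untreated controls, averaged over ≥2 independent experiments.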

[5] = tested on: B16; assay: Inhibition of murine B16 melanoma cell proliferation measured by the MTT assay; format: functional, cell-based; details: Mus musculus
Summary of the method: as §3

[6] = tested on: Mus musculus; assay: Percent median survival time of mice intraperitoneally injected with P388 leukemia was determined from tested at 160 mg/kg at day1 dose to that of control; format: functional
Summary of the method: as §2

[7] = tested on: Mus musculus; assay: Long-term survivors among 6 mice infected with P388 leukemia, scored on day 60 at 160 mg/kg dose on day 1, 5, 9; format: functional
Summary of the method: as §1

[8] = tested on: Mus musculus; assay: Long-term survivors among 6 mice infected with P388 leukemia, scored on day 90 at 20 mg/kg dose; format: functional
[9] = tested on: Mus musculus; assay: Long-term survivors among 12 mice infected with P388 leukemia, scored on day 60 at 240-320 mg/kg dose on day 1; format: functional
Summary of the method: as §1

[10] = tested on: Mus musculus; assay: Percent median survival time of mice injected with B16 melanoma, at a intraperitoneal compound dose of 10 mg/kg
[11] = tested on: Mus musculus; assay: Percent median survival time of mice injected with P388 leukemia, at a intravenous compound dose of 80-160 mg/kg
[12] = tested on: Mus musculus; assay: Percent median survival time of mice injected with P388 leukemia, at a subcutaneous compound dose of 240-320 mg/kg; format: functional
[13] = tested on: Mus musculus; assay: Long-term survivors among 12 mice infected with B16 melanoma, scored on day 90 at 10 mg/kg dose on days 1-9
[14] = tested on: Mus musculus; assay: Long-term survivors among 12 mice infected with P388 leukemia, scored on day 60 at 20 mg/kg dose on day 1, 5, 9; format: functional
Summary of the method: as §1

[15] = tested on: Mus musculus; assay: Percent median survival time of mice injected with B16 melanoma, at a intraperitoneal compound dose of 5 mg/kg
[16] = tested on: Mus musculus; assay: Long-term survivors among 12 mice infected with P388 leukemia, scored on day 60 at 40 mg/kg dose on day 1; format: functional
Summary of the method: as §1

[17] = tested on: Mus musculus; assay: Percent median survival time of mice injected with P388 leukemia, at dose of 40 mg/kg on day 1; format: functional
Summary of the method: as §2

[18] = tested on: Mus musculus; assay: Long-term survivors among 21 mice infected with B16 melanoma, scored on day 90 at 5 mg/kg dose
[19] = tested on: Mus musculus; assay: Percent median survival time of mice injected with P388 leukemia, at dose of 20 mg/kg on day 1, 5, 9; format: functional
Summary of the method: as §2

[20] = tested on: Mus musculus; assay: Percent median survival time of mice injected with P388 leukemia, at a intravenous compound dose of 320 mg/kg
[21] = tested on: Mus musculus; assay: Percent median survival time of mice injected with P388 leukemia, at a subcutaneous compound dose of 160 mg/kg; format: functional
[22] = tested on: Mus musculus; assay: Long-term survivors among 14 mice infected with P388 leukemia, scored on day 60 at 320 mg/kg dose on day 1; format: functional
Summary of the method: as §1

[23] = tested on: Mus musculus; assay: Percent median survival time of mice injected with B16 melanoma, at a intraperitoneal compound dose of 20-40 mg/kg
[24] = organism: Mus musculus; assay: Long-term survivors among 14 mice infected with B16 melanoma, scored on day 90 at optimal dose on days 1-9
[25] = tested on: Mus musculus; assay: Percent median survival time of mice injected with P388 leukemia, at a subcutaneous compound dose of 20 mg/kg; format: functional
[26] = tested on: Mus musculus; assay: Long-term survivors among 7 mice infected with P388 leukemia, scored on day 60 at 40 mg/kg dose on day 1; format: functional
Summary of the method: (§4)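 B6D2F1 mice in groups of 6–7 received 10^6 P388 cells ip on day 0. Dihydrochloride salts dissolved in water were injected iv on day 1 or on days 1, 5 and 9, at three doses and then five. Read-outs were % T/C (median survival treated/control × 100) and long-term survivors on day 60, both at the optimal dose (no toxic death, weight loss <20%).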

[27] = tested on: Mus musculus; assay: Long-term survivors among 7 mice infected with B16 melanoma, scored on day 90 at 40 mg/kg dose on day 1; format: functional
[28] = tested on: Mus musculus; assay: Percent median survival time of mice injected with P388 leukemia, at a intravenous compound dose of 40 mg/kg
[29] = tested on: Mus musculus; assay: Percent median survival time of mice injected with B16 melanoma, at a intraperitoneal compound dose of 1.25 mg/kg
[30] = tested on: Mus musculus; assay: Percent median survival time of mice injected with P388 leukemia, at a subcutaneous compound dose of 240 mg/kg; format: functional
[31] = tested on: Mus musculus; assay: Long-term survivors among 7 mice infected with B16 melanoma, scored on day 90 at 240 mg/kg dose on day 1; format: functional
[32] = tested on: Mus musculus; assay: Long-term survivors among 7 mice infected with P388 leukemia, scored on day 60 at 240 mg/kg dose on day 1; format: functional
Summary of the method: as §4

[33] = tested on: Mus musculus; assay: Percent median survival time of mice injected with B16 melanoma, at a intraperitoneal compound dose of 80 mg/kg
[34] = tested on: Mus musculus; assay: Long-term survivors among 6 mice infected with P388 leukemia, scored on day 60 at 240 mg/kg dose; format: functional
Summary of the method: as §1

[35] = tested on: Mus musculus; assay: Percent median survival time of mice intraperitoneally injected with P388 leukemia was determined from tested at 240 mg/kg at day1 dose to that of control; format: functional; details: route intraperitoneal
Summary of the method: as §2

[36] = tested on: Mus musculus; assay: Long-term survivors among 6 mice infected with P388 leukemia, scored on day 60 at 160 mg/kg dose; format: functional
Summary of the method: as §1

For `Cc1c2ccnc(C(=O)NCCN(C)C)c2cc2c3cc(OCCCCC(=O)O)ccc3n(C)c12`, the T/C [1] was 146%, the LTS [2] was 0 and the T/C [3] was 108%. It also gave an IC50 [4] of 4230 nM, an IC50 [5] of 3470 nM and a T/C [6] of 107%. The LTS [7] was 0 and the LTS [8] was 0.
For `Cc1c2ccnc(C(=O)NCCN(C)C)c2cc2c3cc(OC(=O)CCCCC(=O)O)ccc3n(C)c12`, the IC50 [4] was 20.8 nM, the IC50 [5] was 5 nM and the LTS [9] was 16. It also gave a T/C [10] of over 352%, a T/C [11] of over 607% and a T/C [12] of over 607%. The LTS [13] was 4.
In the case of `Cc1c2c(C(=O)NCCN(C)C)nccc2c(C)c2c1c1cc(OC(=O)CCCC(=O)O)ccc1n2C`, the LTS [14] is reported as 11, the IC50 [4] is reported as 34 nM and the IC50 [5] is reported as 1.4 nM. The T/C [15] was 202%, the LTS [16] was 11 and the T/C [17] was over 640%. It also gave an LTS [18] of 0 and a T/C [19] of over 640%.
`Cc1c2ccnc(C(=O)NCCN(C)C)c2cc2c3cc(OC(=O)CC(C)(C)CC(=O)O)ccc3n(C)c12` gave a T/C [20] of over 600%, an IC50 [4] of 2.7 nM and an IC50 [5] of 3.7 nM. The T/C [21] was 404%, the LTS [22] was 4 and the T/C [23] was over 466%. It also gave an LTS [24] of 5.
Compound `Cc1c(OC(=O)CCCCC(=O)O)ccc2c1c1cc3c(C(=O)NCCN(C)C)nccc3c(C)c1n2C` has a T/C [25] of over 600%, an IC50 [4] of 24.7 nM and an LTS [26] of 0. The IC50 [5] was 6.4 nM, the LTS [27] was 0 and the T/C [28] was 300%. It also gave a T/C [29] of 127%.
`Cc1c2ccnc(C(=O)NCCN(C)C)c2cc2c3cc(OC(=O)NCCCC(=O)O)ccc3n(C)c12` showed a T/C [30] of 111%, an LTS [31] of 0 and an LTS [32] of 0. For the same compound, the IC50 [4] was 522 nM, the IC50 [5] was 45.7 nM and the T/C [21] was 109%. It also gave a T/C [33] of 139%.
With `Cc1c2ccnc(C(=O)NCCN(C)C)c2cc2c3cc(OCC(O)CO)ccc3n(C)c12` (stereo unspecified) the T/C [1] was 129%, the T/C [3] was 114% and the LTS [34] was 0. For the same compound, the IC50 [4] was 500 nM, the IC50 [5] was 954 nM and the T/C [35] was 127%. It also gave an LTS [36] of 0.
